# Compounds with a hit are over-represented: about 2.2% of the library has one in this group of screens.
# GPR7 antagonist: antagonists of human GPR7 (neuropeptides B/W receptor 1); 290,000 tested, 1.1% active; GPR7-expressing cells, fluorescence antagonist assay; P48145; inhibition, % at 4.4 µM; AID 1861; in the data active = inhibition above about 16%, passing the limit was not always enough;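 also: cells stimulated with the agonist NPW; 0% = agonist with vehicle and 100% = vehicle without agonist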
# Target sequence (P48145 whole entry, looked up): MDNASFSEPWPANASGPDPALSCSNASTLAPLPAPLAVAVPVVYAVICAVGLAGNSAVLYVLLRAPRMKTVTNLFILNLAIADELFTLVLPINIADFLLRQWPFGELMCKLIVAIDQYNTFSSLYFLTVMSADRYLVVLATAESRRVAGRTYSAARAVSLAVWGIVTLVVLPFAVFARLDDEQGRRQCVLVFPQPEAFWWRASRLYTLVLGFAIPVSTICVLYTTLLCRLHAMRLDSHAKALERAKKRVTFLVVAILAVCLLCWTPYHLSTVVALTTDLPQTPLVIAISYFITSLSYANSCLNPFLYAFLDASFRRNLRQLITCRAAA
# core dimer inh: blocks dimerization of HCV core protein | AID 1899 | TR-FRET GST/Flag-core106 dimerization, 1536-well | inhibition, % at 5 µM | 300,000 tested, 0.33% active;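 active = inhibition above the mean of all tested compounds plus 3 SD, set per screening campaign, cut at about 45% in these data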
#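 System: GST-tagged and Flag-tagged HCV core protein residues 1-106 / Input: core106 proteins, GST 13.5 nM and Flag 17 nM / Buffer or medium: KF-containing HEPES buffer, pH 7.45, DTT, CHAPS, BSA / Probe or stimulus: Eu-anti-GST and XL665-anti-Flag labelled anti-tag antibodies / Schedule: 4 h, 22.5 °C incubation / Technique: TR-FRET 671 and 617 nm emission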
# GRK2 inh: human GRK2 inhibition via aptamer displacement; P25098; inhibition of aptamer binding, % at 10 µM; bead flow cytometry, FAM-aptamer displacement from GRK2; AID 488847; 330,000 tested, 0.59% active;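 active = inhibition of aptamer binding above 40%, roughly 3 SD of noise, on plates passing a quality check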;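 also: median bead fluorescence of bound FAM aptamer so fluorescent compounds give negative values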
# FID counter: displaces DNA intercalator in HCV helicase counter-screen; DNA fluorescent intercalator displacement, fluorescence; inhibition, % at 7.9 µM; 290,000 tested, 0.17% active; AID 1845; in the data active = inhibition above about 37%;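 also: 0% = vehicle and 100% = reference compound; higher means more ethidium bromide displaced from hairpin DNA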
# NS3 helicase inh: blocks Hepatitis C virus NS3 helicase unwinding; NS3 helicase DNA unwinding, Cy5 molecular beacon fluorescence; AID 1800; 290,000 tested, 0.56% active; inhibition, % at 10.9 µM;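 active = inhibition above the mean of all tested compounds plus 3 SD, set per campaign, cut at about 35% in these data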;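 also: 0% = DMSO wells and 100% = thioflavine S control wells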
#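 Material: hepatitis C virus NS3 helicase domain fragment enzyme; measured by: Cy5 fluorescence, 0 and 60 min reads; control set: DMSO and thioflavine S; incubation: 60 min unwinding reaction at 25 °C after ATP addition; read-out basis: % inhibition from 60/0 min fluorescence ratio, DMSO 0%, thioflavine S 100%; repeats: singlicate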
# DAGLB inhibitor: diacylglycerol lipase beta (human) inhibition; AID 504411; inhibition, % at 5.17 µM; 340,000 tested, 0.059% active; HEK293T DAGLB membrane lysate, EnzChek fluorogenic substrate; in the data active = inhibition above about 34%;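 also: 0% = enzyme with vehicle and 100% = wells lacking enzyme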
# GPR7 antag cf: confirmation of human GPR7 antagonists; shares compounds with GPR7 antagonist; AID 1952; GPR7-expressing cells, calcium fluorescence antagonist mode; inhibition, % at 4.4 µM; 2,400 tested, 52% active; in the data active = inhibition above about 24%;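 also: stimulated with the GPR7 agonist NPW; 0% = agonist plus vehicle and 100% = vehicle alone without agonist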
# MCHR1 antag: antagonizes human MCHR1, a GPR7 antagonist counter-screen; shares compounds with GPR7 antagonist; MCHR1-expressing cells, fluorescence antagonist assay; inhibition, % at 4.4 µM; 2,400 tested, 62% active; AID 2148; in the data active = inhibition above about 22%;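 also: 0% = vehicle with agonist and 100% = vehicle without agonist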
# Numbers without * were called inactive; / = no result given.
SMILES,GPR7 antagonist,core dimer inh,GRK2 inh,FID counter,NS3 helicase inh,DAGLB inhibitor,GPR7 antag cf,MCHR1 antag
CC(C)c1cc(=O)n2[nH]c(SCc3ccccc3)nc2n1,0,2,1,-8,13,-2,/,/
O=C(NC1CCCCC1)C(c1ccccc1F)N(Cc1ccco1)C(=O)Cn1nnc2ccccc21 (stereo unspecified),29*,12,2,-12,2,-1,43*,31*
O=[N+]([O-])c1ccc(NC(=S)NCCc2ccc(F)cc2)cc1,33*,-5,0,24,-16,-1,75*,67*
O=C(CN1CCN(S(=O)(=O)c2ccccc2)CC1)N1CCCCC1,/,/,2,/,/,-1,/,/
CS(=O)(=O)Oc1ccc2c(c1)O/C(=C\c1cccc([N+](=O)[O-])c1)C2=O,-2,/,1,6,-4,1,/,/
CN1CCN(C(=O)C(N)Cc2ccccc2)CC1 (stereo unspecified),6,-5,1,16,-15,3,/,/
CCOc1ccc2nc(NCCNC(=O)Nc3ccccc3)c(C#N)cc2c1,-2,-6,5,-4,0,0,/,/
Cc1ccc(C(=O)OCC(=O)Nc2ccc3c(c2)OCCO3)cc1C,/,/,/,/,/,-6,/,/
CSCCCNC(=S)N1CCN(c2ccc(C(C)=O)cc2)CC1,26*,3,3,-19,-1,2,28*,31*
CC(C)(C)NC(=O)C1(N2C(=O)c3ccccc3C2=O)CCCC1,/,/,/,/,/,0,/,/
COc1ccc(Nc2nnc(-c3ccc(C(=O)NCCO)cc3)c3ccccc23)cc1,60*,-6,1,-12,-3,-2,2,36*
CC1CCCCC1NC(=O)COC(=O)c1c2c(nc3ccccc13)/C(=C\c1ccco1)CC2 (stereo unspecified),/,/,/,/,/,16,/,/
COc1ccc([N+](=O)[O-])cc1C(=O)NCCOc1ccc(Cl)cc1,48*,-1,0,-9,2,1,42*,47*
COC(=O)c1ccc(OCC(=O)NCCC2=CCCCC2)c(OC)c1,/,/,1,/,/,-3,/,/
CC(C)NC(=O)COC(=O)c1ccc(Oc2ccccc2)cc1,28*,-1,2,-17,-2,-2,6,35*
Nc1cc(Cl)ccc1C(=O)OCC(=O)NCc1cccs1,/,/,4,/,/,0,/,/
O=C(Nc1nnc(-c2ccco2)o1)c1ccc(Cl)s1,-7,0,0,-12,12,5,/,/
CCOC(=O)c1ccc(NC(=O)COc2ccccc2CNCCc2ccccc2)cc1,31*,3,0,34,-69,3,47*,73*
NC(=O)CC(NC(=O)c1ccccc1)c1ccc(NCCc2cccc(F)c2)c([N+](=O)[O-])c1 (stereo unspecified),/,11,0,/,/,14,/,/
CC(C)CCNC(=O)c1ccc(OC2CCN(S(=O)(=O)N(C)C)CC2)cc1,25*,-3,0,-26,-5,0,22,14
O=C(Nc1ccnn1C1CCN(Cc2ccc(CO)o2)CC1)c1ccccc1,29*,9,1,3,-5,-1,-9,16
Cc1ccc(S(=O)(=O)N2CCN(C(=O)c3cc4c(s3)CCCC4)CC2)cc1,/,/,1,/,/,-1,/,/
Cc1ccc([C@@H]2[C@@H]3C(=O)N(c4ccccc4)C(=O)[C@@H]3[C@]3(C)C(=O)N(Cc4ccc(-c5ccccc5)cc4)CC(=O)N23)o1,4,4,0,-27,-15,-1,/,/
O=C(OCC(=O)N1CCc2ccccc2C1)c1ccc(O)cc1,/,/,1,/,/,-1,/,/
O=C(NC1CCCCC1)C(c1cccs1)N(Cc1cccs1)C(=O)c1ccco1 (stereo unspecified),25*,-8,1,-28,1,-2,22,27*
SMILES,GPR7 antagonist,core dimer inh,GRK2 inh,FID counter,NS3 helicase inh,DAGLB inhibitor,GPR7 antag cf,MCHR1 antag
Cc1csc(NC(=O)C(F)(F)F)n1,-12,-2,0,0,-1,2,/,/
CCCCCC(=O)N1C[C@@H](n2cc(COC(=O)c3ccccc3)nn2)[C@H](O)C[C@@H]1c1ccc(Cl)cc1,/,/,/,/,/,0,/,/
CC(C)(C)c1cc(C(=O)Nc2ccc(F)cc2)n(Cc2ccc(F)cc2)n1,23*,4,0,-15,2,/,3,56*
O=C(Nc1nccs1)c1ccc(Cl)c([N+](=O)[O-])c1,-9,-6,0,4,2,2,/,/
Cc1cc(NC(=O)C2CCN(C(=O)c3ccco3)CC2)ccc1Br,/,-5,1,/,/,-2,/,/
CCCn1c(=O)c2sccc2n2c(CCCC(=O)NCc3cccnc3)nnc12,-9,2,0,-19,2,-3,/,/
O=C(COC(=O)c1ccccc1Nc1ccccc1)c1ccccc1,2,6,0,-3,-2,-12,/,/
Cc1ccc(NC(=O)c2cc(S(=O)(=O)N3CCOCC3)ccc2Cl)cc1S(=O)(=O)N1CCOCC1,/,/,/,/,/,-2,/,/
CNC[C@@H](CC1CCCCC1)NC[C@H](CC(C)C)NCCc1cccc(C(F)(F)F)c1,56*,-3,/,35,-90,-3,73*,88*
Fc1ccc(C(c2nnnn2C2CCCC2)N(Cc2ccco2)CC2CCCO2)cc1 (stereo unspecified),32*,12,2,-29,2,-12,44*,53*
O=C(COC(=O)c1ccccc1F)c1ccc(-n2nncc2-c2ccco2)cc1,22*,28,6,-28,12,-2,7,26*
CN1CCN(C2Cc3ccccc3Sc3ccc(Cl)cc32)CC1 (stereo unspecified),/,-4,0,/,/,3,/,/
Cc1c(C(N)=O)sc2ncn(CC(=O)N(C)C3CCCCC3)c(=O)c12,-1,6,0,-7,4,-2,/,/
Cc1ccccc1NC1=C(Cl)C(=O)OC1OC(=O)c1ccccc1C (stereo unspecified),52*,5,0,-16,9,-3,20,59*
CN(C)c1ccc(/C=C(\C#N)c2ccccn2)cc1,30*,-11,0,-2,-7,-6,9,47*
O=C(CN(CC1CCCO1)C(=O)CNS(=O)(=O)c1ccccc1)NCCc1ccccc1 (stereo unspecified),-11,2,0,-29,2,-2,/,/
CCC(=O)N1CCN(c2ccccc2NC(=O)COc2cc(C)ccc2C(C)C)CC1,34*,-3,5,-37,-4,-9,27*,51*
COc1cc(-c2noc(C)c2-c2ccc(N(C)C)nc2)cc(OC)c1OC,60*,0,/,-29,7,0,69*,67*
